# Screening results (PubChem)
# Lmaj promast = inhibitors of Leishmania major promastigote growth; 9% of 200,000 active; inhibition, % at 10 µM; AID 1063; Leishmania major promastigotes, resazurin fluorescence viability; in the data active = inhibition above about 50%;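 note: promastigotes grown with compound for 44 hours at 28 °C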
# S1P4 ag = human S1P4 receptor agonism | O95977 | S1P4-expressing cell line, agonist reporter assay | activation, % at 4.98 µM | 0.35% of 220,000 active | AID 1509; in the data active = activation above about 11%;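 note: 0% = DMSO vehicle and 100% = reference agonist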
# Target sequence (O95977 whole entry, looked up): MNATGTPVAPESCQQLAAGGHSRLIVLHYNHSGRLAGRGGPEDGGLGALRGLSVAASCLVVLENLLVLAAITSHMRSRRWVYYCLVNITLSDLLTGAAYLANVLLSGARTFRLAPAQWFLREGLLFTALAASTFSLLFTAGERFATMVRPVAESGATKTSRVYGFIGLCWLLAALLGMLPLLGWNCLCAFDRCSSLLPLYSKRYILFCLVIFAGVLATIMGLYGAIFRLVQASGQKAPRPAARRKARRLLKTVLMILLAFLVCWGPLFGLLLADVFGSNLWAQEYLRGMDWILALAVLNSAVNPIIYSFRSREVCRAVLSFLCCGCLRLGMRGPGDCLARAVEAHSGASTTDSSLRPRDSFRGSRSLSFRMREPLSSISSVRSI
# S1P4 antag = human S1P4 receptor antagonism | O95977 | 0.26% of 220,000 active | AID 1510 | S1P4-expressing cells, antagonist mode, reporter read-out | inhibition, % at 4.98 µM; in the data active = inhibition above about 29%;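 note: 0% = wells stimulated with agonist and 100% = vehicle wells without agonist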
# MDM2 E3 inh = inhibitors of human Mdm2 E3 ubiquitin ligase; signal enhancement, % at 5 µM; 0.11% of 210,000 active; cell-based MDM2 ubiquitination luciferase reporter, 2 h; 0 = plate control, 100 = twice control, blank-subtracted;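 active = signal enhancement of 30% or more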;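 note: luminescence tracks abundance of the self-degrading MDM2-luciferase fusion protein; higher signal means inhibition of MDM2 E3 ligase activity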
#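 test system = mammalian cells stably expressing self-ubiquitinating, self-degrading MDM2 E3–luciferase fusion | quantity = 2000 cells/well | incubation = cell settling 4 h, compound treatment 2 h, both 37 °C | signal = luminescence with SteadyLite reagent, 15 min at room temperature | evaluation = % enhancement relative to plate controls after blank subtraction | benchmarks = plate controls and plate blanks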
# S1P3 antagonist = antagonists of human S1P3 receptor | Q99500 | CHO S1P3 NFAT-BLA reporter, FRET fluorescence, antagonist mode | inhibition, % at 4.98 µM | 0.27% of 170,000 active | AID 485;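 active = inhibition above the plate cutoff, the mean inhibition of test wells on that plate plus 3 SD, cut at about 28% in these data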;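 note: cells challenged with S1P at its EC80 of 0.8 µM; blue over green emission ratio from cleaved BLA substrate after 4 h stimulation; 0% = S1P-stimulated wells and 100% = unstimulated DMSO-only wells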
# * marks the source's active call; other numbers are inactive results; x = not tested or not shown. Many of the other results were omitted from the sample, so hits are more common in it than they were.
SMILES,Lmaj promast,S1P4 ag,S1P4 antag,MDM2 E3 inh,S1P3 antagonist
CCCN1C(=O)C2(SC(NC(C)=O)=NN2C(C)=O)c2cc(C)ccc21 (configuration not stated),-3,1,-9,4,-5
Cc1ccc(NC(=O)COC(=O)C2CC(=O)N(Cc3ccccc3)C2)cc1F (configuration not stated),-1,1,-3,-13,1
Cn1c(SCC(=O)N2CCOCC2)nc(O)cc1=O,-2,3,6,-3,x
COc1ccc2cc(-c3csc(-c4cccnc4)n3)ccc2c1,-2,1,-5,-19,x
COc1cc2c(cc1OC)C(C)N(C(=S)NC(=O)c1ccccc1)CC2 (configuration not stated),-5,0,-4,-9,-4
CC(=O)c1sc(N/N=C2\CC3CC2C(C)C3(C)C)nc1C (configuration not stated),91*,1,-25,4,2
COc1cccc2c3c(c(C)nc12)CCN3c1ccccc1,78*,-1,-4,-4,2
O=C(CCCc1c[nH]c2ccccc12)N1CCN(S(=O)(=O)c2cccs2)CC1,-5,-1,-7,-19,-10
CC(=O)N(c1ccc(Cl)cc1)c1cn(C(C)=O)c2ccccc12,1,1,-8,-20,-9
CCOC(=O)c1ccc(NC(=S)Nc2cccc(N)n2)cc1,x,-1,-5,1,-7
CCOc1ccc(CCNC(=O)COC(=O)c2ccccc2O)cc1OCC,82*,2,-22,-8,-11
CC1CCN(CCCNC(=O)c2ccc(Cn3c(=S)[nH]c4ccc(Br)cc4c3=O)cc2)CC1,99*,1,11,-8,-3
CCNc1ccc(S(=O)(=O)N(C)C)cc1NCC(=O)Nc1ccc(Br)cc1F,72*,0,-8,-8,-12
O=C(CN1C2=NCCCN2c2ccccc21)c1ccc(Cl)cc1Cl,100*,-1,-12,-20,-6
Cc1ccc(S(=O)(=O)Nc2ccccc2C(=O)Nc2nc(-c3ccc(F)cc3)cs2)cc1,54*,1,-10,-13,-1
CC(Oc1ccc(NC(=O)c2ccco2)cc1)C(=O)N1c2ccccc2CC1C (configuration not stated),58*,3,-5,0,-9
O=C(NC(=S)N1CCN(c2ccccn2)CC1)c1ccco1,-10,1,-32,-8,-17
O=C(Nc1cccc(S(=O)(=O)N2CCOCC2)c1)c1cn(-c2ccccc2)nc1-c1ccc(F)cc1,99*,0,-12,3,2
CCCn1c(/C=C/c2ccccc2)nc2ccccc21,88*,2,-14,-2,x
FC(F)(F)c1ccc(/C=N/N2CCN(Cc3ccccc3)CC2)cc1,54*,-1,-19,-7,2
O=C(/C=C/c1ccc(Cl)cc1Cl)c1nc2ccccc2[nH]1,99*,-1,-10,-8,x
CCOC(=O)c1ccc(S(=O)(=O)N2CCN(C3CCCC3)CC2)cc1,90*,1,-8,1,0
COc1ccc(OC)c(S(=O)(=O)Nc2c(C)cccc2C)c1,13,-1,-9,-5,-29
O=C(c1cnn2c(C(F)(F)F)cc(-c3ccccc3)nc12)N1CCCCC1c1cccnc1 (configuration not stated),52*,0,-1,0,-8
Nc1c(C(=O)NCc2ccc(F)cc2)c2nc3ccccc3nc2n1CCCN1CCOCC1,100*,10,-11,-6,x
SMILES,Lmaj promast,S1P4 ag,S1P4 antag,MDM2 E3 inh,S1P3 antagonist
COc1ccc(Cl)cc1NC(=O)c1cc(-c2ccccc2O)n[nH]1,-10,1,-6,-12,-3
COc1ccc2[nH]c(C)c(CCN(Cc3cccs3)C(=S)Nc3ccc(F)cc3)c2c1,40,-4,-4,-5,x
COCCn1c(SCC(=O)c2ccc(F)cc2)nnc1C(C)C,25,-1,-15,-6,-19
Cc1ccc(-c2nn(-c3ccccc3)cc2CNCc2ccccc2)cc1,62*,1,17,-9,-14
Cc1ccc(Nc2nc(-c3ccc(S(=O)(=O)N4CCOCC4)cc3)cs2)cc1Cl,29,1,-15,-10,0
CCC(C)NCC(=O)Nc1ccc(-c2nc3cc(NC(=O)CNC(C)CC)ccc3o2)cc1 (configuration not stated),99*,1,0,-21,4
COc1ccc(C(=S)N2CCOCC2)cc1OS(=O)(=O)c1ccccc1[N+](=O)[O-],2,-1,-1,x,9
O=C(CN(Cc1cccs1)S(=O)(=O)c1ccc(S(=O)(=O)NC2CCCCC2)cc1)Nc1ccccc1,41,0,-28,-7,9
CC(C)(C)c1ccc(C(=O)O)c(C(=O)c2ccccc2)c1,-9,2,-29,-11,-1
Cc1ccc(C2SCCN2C(=O)c2ccc([N+](=O)[O-])cc2)cc1 (configuration not stated),50*,-2,1,-3,-6
COc1ccc(-c2nc3ccccn3c2/N=C/c2ccc(OC)c(OC)c2)cc1O,60*,2,-24,-5,-7
CCCc1nnc(SCC(=O)N2CCOCC2)n1C,-6,1,-12,8,x
Cc1ccc(Cl)cc1N1CCN(C(c2ccc(C#N)cc2)c2nnnn2C2CCCC2)CC1 (configuration not stated),71*,0,-5,-14,19
O=[N+]([O-])c1sccc1CS(=O)(=O)c1ccccc1,x,1,1,-10,-16
Cc1ccc(Cl)cc1N(Cc1ccc(C(=O)NCc2cccnc2)cc1)S(=O)(=O)c1ccccc1,83*,1,7,-6,x
CC1CCc2c(sc3nc(CN4CCOCC4)nc(NS(=O)(=O)c4cccc([N+](=O)[O-])c4)c23)C1 (configuration not stated),1,1,-14,3,x
Cc1ccc(NC(=O)C(Cc2ccccc2)NC(=O)OCc2ccccc2)cc1C (configuration not stated),-5,2,2,9,-5
Cc1ccc2c(c1)C=CC(C)(C)S2=O (configuration not stated),-2,-1,-16,118*,-11
COc1ccccc1-c1nnc(NC(=O)c2ccc(S(=O)(=O)N(C)C)cc2)o1,15,0,-17,-4,-12
CC1CC(C)CN(CC(=O)NC(c2ccccc2)c2ccccc2)C1 (configuration not stated),7,-1,-9,13,-21
CCOc1ccc2[nH]cc(S(=O)(=O)c3ccc(C)cc3)c(=O)c2c1,2,2,-4,-7,11
CCOC(=O)c1c(NC(=O)C2=C(C)NC(=S)NC2c2ccc(CC)cc2)sc(C)c1C (configuration not stated),85*,1,-15,-27,1
COc1ccc(O)c(-c2cc(-c3cccs3)[nH]n2)c1,2,-1,5,-2,-18
CC(C)CCNC(=O)C1CCC(CNc2c(N3CCCC3)c(=O)c2=O)CC1 (configuration not stated),x,1,-10,-10,3
COc1cccc(-n2c(=O)c3c(C)c(C(=O)N(C)C)sc3n(CC(=O)NCC3CCCO3)c2=O)c1 (configuration not stated),-2,0,3,9,-21
COc1cccc(NC(=O)N2CCN(c3cccc(C)c3C)CC2)c1,81*,0,4,-4,14
